In ChEMBL document CHEMBL1770150, “Synthesis, biological evaluation and molecular modeling studies of quinolonyl diketo acid derivatives: new structural insight into the HIV-1 integrase inhibition” (Eur J Med Chem, 2011):

What was measured:
[1] = biological target: T1, Human immunodeficiency virus type 1 integrase (Human immunodeficiency virus 1, UniProt Q7ZJM1); assay: Inhibition of HIV1 integrase 3' processing activity after 1 hr by gel based assay in presence of magnesium
How it was run: (§1)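 Buffer was 20 mM HEPES pH 7.5, 1 mM DTT, 10 mM MgCl2 and 10% DMSO, for 1 h at 37 °C. DNA was precipitated, phenol/chloroform-extracted and analysed on gel. IC50 was fitted from percent inhibition versus concentration, from duplicate experiments.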

[2] = Cytotoxicity against human TZM-bl cells assessed as cell viability after 3 days by WST-1 assay; assay type: cell-based
How it was run: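 TZM-bl cells were seeded at 5000/well, and compound dilutions (100 to 0.032) were added 2 h later. Cells and compound were held 3 days at 37 °C in growth medium. Viability was measured by WST-1 cleavage, absorbance at […]. Cytotoxicity is the percent reduction in viable cells relative to drug-free control cultures.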

[3] = test system: Human immunodeficiency virus 1; assay: Antiviral activity against HIV1 NL4-3 infected in human TZM-bl cells assessed as inhibition of Tat protein-induced transactivation after 48 hrs by beta galactosidase assay; assay type: functional, organism-based; settings: Human immunodeficiency virus 1, NL4-3, TZM-bl
How it was run: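 TZM-bl cells were grown in DMEM at 37 °C with 5% CO2 and plated at 5000 cells/well. After 48 h the medium was replaced with compound dilutions (0.00128 to 4). Cells were infected with NL4-3 (100 ng p24) 4 h later. At 48 h post-infection, cells were lysed in PBS with 0.1% NP-40 and 5 mM MgCl2. β-galactosidase was read with chlorophenol red-galactopyranoside. EC50 came from dose-response curves.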

[4] = Selectivity index, ratio of CC50 for human TZM-bl cells to EC50 for HIV1 NL4-3; assay type: toxicity, cell-based; settings: read-out: Ratio CC50/EC50
How it was run: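 Index was calculated as CC50/EC50, both determined in TZM-bl cells (WST-1 viability over 3 days; NL4-3 infection with β-galactosidase read-out).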

[5] = biological target: T1, Human immunodeficiency virus type 1 integrase; assay: Inhibition of HIV1 integrase strand transfer activity after 1 hr by gel based assay in presence of magnesium; how it was run: as §1

T1 sequence (Q7ZJM1 whole entry): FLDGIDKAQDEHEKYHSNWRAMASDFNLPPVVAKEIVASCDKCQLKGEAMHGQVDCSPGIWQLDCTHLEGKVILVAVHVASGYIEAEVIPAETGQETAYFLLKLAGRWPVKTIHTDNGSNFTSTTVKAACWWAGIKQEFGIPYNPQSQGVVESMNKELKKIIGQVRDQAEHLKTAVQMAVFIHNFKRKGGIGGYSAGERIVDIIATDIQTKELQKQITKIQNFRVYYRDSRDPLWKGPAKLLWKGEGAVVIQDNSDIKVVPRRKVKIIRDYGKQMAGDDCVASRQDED

| Compound | IC50 [1] [µM] | CC50 at 72 h [2] [µM] | EC50 [3] [µM] | selectivity ratio [4] | IC50 [5] [µM] |
| --- | --- | --- | --- | --- | --- |
| CCOC(=O)/C(O)=C/C(=O)c1cn(Cc2ccc(F)cc2)c2ccc(OCc3ccc(F)cc3)cc2c1=O | > 300 | > 1000 | 13 | 77 | > 300 |
| O=C(O)/C(O)=C/C(=O)c1cn(Cc2ccc(F)cc2)c2ccc(OCc3ccc(F)cc3)cc2c1=O | 3 | > 1000 | 1 | 1000 | 0.05 |
| CCOC(=O)/C=C/c1ccc2c(c1)c(=O)c(C(=O)/C=C(\O)C(=O)OCC)cn2Cc1ccc(F)cc1 | > 300 | > 1000 | > 140 | 7 | > 300 |
| O=C(O)/C=C/c1ccc2c(c1)c(=O)c(C(=O)/C=C(\O)C(=O)O)cn2Cc1ccc(F)cc1 | 8 | > 1000 | 5 | 200 | 0.03 |
| O=C(O)/C(O)=C/C(=O)c1cn(Cc2ccc(F)cc2)c2ccc(Br)cc2c1=O | 1.6 | > 1000 | 4 | 250 | 0.03 |
